Measurements taken from ChEMBL document CHEMBL1811814, “Synthesis and evaluation of indole, pyrazole, chromone and pyrimidine based conjugates for tumor growth inhibitory activities--development of highly efficacious cytotoxic agents” (Eur J Med Chem, 2010).

What was measured:
Type in all cases: functional
HT-29 [1] = test: Growth inhibition of human HT-29 cells
SF-295 = test: Growth inhibition of human SF295 cells assessed tumor cell growth at 10^-5 M; design: scale not given: the % may be the effect or the level left
Procedure, shortened: (§1)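 NCI 60-human-tumor-cell-line panel screen. Each compound was tested at a single concentration of 10^-5 M, and percent growth of tumor cells was recorded for each cell line. Growth inhibition was expressed from these percent-growth values.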

SK-OV-3 = test: Growth inhibition of human SKOV3 cells assessed tumor cell growth at 10^-5 M; design: scale not given: the % may be the effect or the level left; procedure, shortened: as §1
OVCAR-5 = test: Growth inhibition of human OVCAR5 cells assessed tumor cell growth at 10^-5 M; design: scale not given: the % may be the effect or the level left; procedure, shortened: as §1
OVCAR-4 [2] = test: Growth inhibition of human OVCAR4 cells
NCI/ADR-RES [3] = test: Growth inhibition of human NCI/ADR-RES cells assessed tumor cell growth at 10^-5 M; design: scale not given: the % may be the effect or the level left; procedure, shortened: as §1
HOP-92 = test: Growth inhibition of human HOP92 cells assessed tumor cell growth at 10^-5 M; design: scale not given: the % may be the effect or the level left; procedure, shortened: as §1
OVCAR-8 = test: Growth inhibition of human OVCAR8 cells assessed tumor cell growth at 10^-5 M; design: scale not given: the % may be the effect or the level left; procedure, shortened: as §1
SF-268 = test: Growth inhibition of human SF268 cells assessed tumor cell growth at 10^-5 M; design: scale not given: the % may be the effect or the level left; procedure, shortened: as §1
UACC-62 [4] = test: Growth inhibition of human UACC62 cells
DU-145 = test: Growth inhibition of human DU145 cells
SNB-75 = test: Growth inhibition of human SNB75 cells
UO-31 = test: Growth inhibition of human UO31 cells
HCT-116 = test: Growth inhibition of human HCT116 cells
NCI-H226 = test: Growth inhibition of human NCI-H226 cells assessed tumor cell growth at 10^-5 M; design: scale not given: the % may be the effect or the level left; procedure, shortened: as §1
OVCAR-4 [5] = test: Growth inhibition of human OVCAR4 cells assessed tumor cell growth at 10^-5 M; design: scale not given: the % may be the effect or the level left; procedure, shortened: as §1
K562 = test: Growth inhibition of human K562 cells assessed tumor cell growth at 10^-5 M; design: scale not given: the % may be the effect or the level left; procedure, shortened: as §1
NCI-H322M = test: Growth inhibition of human NCI-H322M cells
HT-29 [6] = test: Growth inhibition of human HT-29 cells assessed tumor cell growth at 10^-5 M; design: scale not given: the % may be the effect or the level left; procedure, shortened: as §1
SNB-19 = test: Growth inhibition of human SNB19 cells assessed tumor cell growth at 10^-5 M; design: scale not given: the % may be the effect or the level left
Procedure, shortened: (§2)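 Single-dose screen at 10^-5 M across the 60 human tumor cell line panel, run to NCI standards. The value is the percent growth of each cell line in the presence of compound. Compounds active at this dose moved on to five-concentration testing (10^-4 to 10^-8 M).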

786-0 = test: Growth inhibition of human 786-0 cells
NCI/ADR-RES [7] = test: Growth inhibition of human NCI/ADR-RES cells
UACC-62 [8] = test: Growth inhibition of human UACC62 cells assessed tumor cell growth at 10^-5 M; design: scale not given: the % may be the effect or the level left; procedure, shortened: as §2
KM12 = test: Growth inhibition of human KM12 cells assessed tumor cell growth at 10^-5 M; design: scale not given: the % may be the effect or the level left; procedure, shortened: as §1
CCRF-CEM = test: Growth inhibition of human CCRF-CEM cells assessed tumor cell growth at 10^-5 M; design: scale not given: the % may be the effect or the level left; procedure, shortened: as §1
MDA-MB-468 [9] = test: Growth inhibition of human MDA-MB-468 cells assessed tumor cell growth at 10^-5 M; design: scale not given: the % may be the effect or the level left; procedure, shortened: as §1
MDA-MB-468 [10] = test: Growth inhibition of human MDA-MB-468 cells
TK-10 = test: Growth inhibition of human TK10 cells
[11] = read-out: LC50 (the source's name)

## CC1=NN(c2cccc(Cl)c2)C(=O)/C1=C\c1c(O)ccc2ccccc12
HT-29 [1]
  GI50: > 100 µM
HT-29 [1]; [11]
  CC50: > 100 µM
SF-295
  Activity: 25.62%
SK-OV-3
  Activity: 28.27%
OVCAR-5
  Activity: 16.91%
OVCAR-4 [2]
  GI50: > 100 µM
OVCAR-4 [2]; [11]
  CC50: > 100 µM
NCI/ADR-RES [3]
  Activity: 75.31%
HOP-92
  Activity: -2.07%
OVCAR-8
  Activity: 22.34%
SF-268
  Activity: 47.23%
UACC-62 [4]
  GI50: 39.8 µM
UACC-62 [4]; [11]
  CC50: > 100 µM
DU-145
  GI50: 70.7 µM
DU-145; [11]
  CC50: > 100 µM
SNB-75
  GI50: 0.9 µM
SNB-75; [11]
  CC50: > 100 µM
UO-31
  GI50: > 100 µM
UO-31; [11]
  CC50: > 100 µM
HCT-116
  GI50: > 100 µM
HCT-116; [11]
  CC50: > 100 µM
NCI-H226
  Activity: 1.04%
OVCAR-4 [5]
  Activity: -66.84%
K562
  Activity: 99.09%
NCI-H322M
  GI50: > 100 µM
NCI-H322M; [11]
  CC50: > 100 µM
HT-29 [6]
  Activity: 13.48%
SNB-19
  Activity: 31.43%
786-0
  GI50: 21.3 µM
786-0; [11]
  CC50: > 100 µM
NCI/ADR-RES [7]
  GI50: > 100 µM
NCI/ADR-RES [7]; [11]
  CC50: > 100 µM
UACC-62 [8]
  Activity: 82.71%
KM12
  Activity: 21.17%
CCRF-CEM
  Activity: 36.33%
MDA-MB-468 [9]
  Activity: 34.53%
MDA-MB-468 [10]
  GI50: 17.7 µM
MDA-MB-468 [10]; [11]
  CC50: > 100 µM
TK-10
  GI50: 34.6 µM
